Blank lines part the entries; values can stand above or below the compound they belong to.
What was measured:
[1] = Dose normalized AUC (0 to infinity) in male ICR mouse at 2 mg/kg, iv measured after 24 hrs by LC-MS/MS analysis; type: ADME, organism-based; settings: in vivo
Procedure, shortened: (§1)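 Male ICR mice (25–35 g) given one iv or oral dose of 2, 3 or 10 mg/kg. Vehicles were PEG400/DMA (80/20) for both routes, or DMSO/CrEL/D5W (5/5/90) iv and 1% CMC + 0.5% Tween80 oral. Plasma was taken by cardiac puncture at 0–24 h, three mice per time point. Parent drug was measured by LC-MS/MS and analysed noncompartmentally. DNAUC = AUC(0–inf)/dose.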

[2] = Dose normalized AUC (0 to infinity) in male ICR mouse at 10 mg/kg, po measured after 24 hrs by LC-MS/MS analysis; type: ADME, organism-based; settings: in vivo; procedure, shortened: as §1
[3] = target: T1, Tyrosine-protein kinase Mer (Homo sapiens) (UniProt Q12866); assay: Inhibition of MER (unknown origin) at 1 uM preincubated for 15 mins followed by substrate and ATP addition and measured after 3 hrs by ADP-Glo kinase assay relative to control; settings: time 195.0 min
T1 sequence (whole entry): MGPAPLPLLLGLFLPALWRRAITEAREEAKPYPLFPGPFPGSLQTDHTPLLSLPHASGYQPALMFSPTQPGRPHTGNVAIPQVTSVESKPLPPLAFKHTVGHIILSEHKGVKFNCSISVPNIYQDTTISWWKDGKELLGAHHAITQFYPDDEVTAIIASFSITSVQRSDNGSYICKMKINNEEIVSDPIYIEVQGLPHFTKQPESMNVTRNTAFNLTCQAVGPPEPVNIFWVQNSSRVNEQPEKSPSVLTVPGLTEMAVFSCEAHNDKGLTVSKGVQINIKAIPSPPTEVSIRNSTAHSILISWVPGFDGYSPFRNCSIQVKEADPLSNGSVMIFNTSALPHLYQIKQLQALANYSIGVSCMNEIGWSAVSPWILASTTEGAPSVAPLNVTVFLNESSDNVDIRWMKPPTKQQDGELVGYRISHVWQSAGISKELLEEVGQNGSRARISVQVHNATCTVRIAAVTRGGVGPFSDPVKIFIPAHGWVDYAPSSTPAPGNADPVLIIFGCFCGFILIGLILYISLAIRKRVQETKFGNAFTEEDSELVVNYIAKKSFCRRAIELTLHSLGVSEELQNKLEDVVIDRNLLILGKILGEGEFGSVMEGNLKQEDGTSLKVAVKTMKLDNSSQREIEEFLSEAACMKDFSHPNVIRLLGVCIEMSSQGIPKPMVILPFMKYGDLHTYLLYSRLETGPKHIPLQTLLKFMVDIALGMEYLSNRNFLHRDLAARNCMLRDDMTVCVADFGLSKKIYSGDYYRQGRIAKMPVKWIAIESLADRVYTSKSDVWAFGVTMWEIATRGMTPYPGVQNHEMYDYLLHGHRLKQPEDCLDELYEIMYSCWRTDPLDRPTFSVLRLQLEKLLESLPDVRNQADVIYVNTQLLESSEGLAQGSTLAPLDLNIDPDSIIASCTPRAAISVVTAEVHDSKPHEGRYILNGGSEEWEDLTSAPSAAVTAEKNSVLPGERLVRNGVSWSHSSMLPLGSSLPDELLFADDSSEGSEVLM

[4] = target: Epidermal growth factor receptor (Homo sapiens) (UniProt P00533); assay: Inhibition of wildtype EGFR (unknown origin) at 1 uM by kinase Glo assay relative to control
Sequence of Epidermal growth factor receptor (Homo sapiens) (P00533 whole entry): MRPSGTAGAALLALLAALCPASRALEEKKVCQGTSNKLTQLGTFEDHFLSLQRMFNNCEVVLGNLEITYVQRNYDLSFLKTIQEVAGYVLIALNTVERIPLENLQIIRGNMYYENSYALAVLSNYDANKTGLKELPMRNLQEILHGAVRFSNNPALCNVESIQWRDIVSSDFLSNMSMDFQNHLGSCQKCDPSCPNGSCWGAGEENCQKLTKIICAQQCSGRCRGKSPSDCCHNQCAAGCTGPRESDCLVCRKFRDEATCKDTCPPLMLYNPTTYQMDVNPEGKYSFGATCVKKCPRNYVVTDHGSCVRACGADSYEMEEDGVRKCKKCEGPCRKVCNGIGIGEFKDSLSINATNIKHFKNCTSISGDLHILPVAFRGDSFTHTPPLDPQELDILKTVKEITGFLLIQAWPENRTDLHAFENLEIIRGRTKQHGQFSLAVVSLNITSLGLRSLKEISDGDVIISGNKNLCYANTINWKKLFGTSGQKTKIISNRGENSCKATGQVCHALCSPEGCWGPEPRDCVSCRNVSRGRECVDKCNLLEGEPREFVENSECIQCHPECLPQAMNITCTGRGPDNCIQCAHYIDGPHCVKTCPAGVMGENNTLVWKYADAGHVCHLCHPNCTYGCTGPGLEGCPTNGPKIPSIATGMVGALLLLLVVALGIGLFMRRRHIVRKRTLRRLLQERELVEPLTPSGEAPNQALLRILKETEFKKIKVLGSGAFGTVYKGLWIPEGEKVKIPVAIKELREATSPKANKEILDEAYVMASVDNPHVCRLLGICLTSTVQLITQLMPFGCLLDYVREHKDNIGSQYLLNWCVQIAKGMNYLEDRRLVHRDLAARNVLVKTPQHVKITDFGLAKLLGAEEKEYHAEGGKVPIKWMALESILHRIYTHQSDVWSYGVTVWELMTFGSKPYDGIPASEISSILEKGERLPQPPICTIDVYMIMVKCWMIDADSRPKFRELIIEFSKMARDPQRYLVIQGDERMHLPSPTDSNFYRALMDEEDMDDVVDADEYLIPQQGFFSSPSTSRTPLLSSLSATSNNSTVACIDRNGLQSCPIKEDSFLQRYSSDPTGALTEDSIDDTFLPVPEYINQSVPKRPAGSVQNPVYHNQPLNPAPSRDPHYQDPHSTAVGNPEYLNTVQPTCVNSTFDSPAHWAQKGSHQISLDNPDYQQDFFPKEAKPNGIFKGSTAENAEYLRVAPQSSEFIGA
Procedure, shortened: (§2)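 In-house Kinase-Glo luminescence assay on wild-type and T790M/L858R EGFR. Values are the mean of at least two independent experiments.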

[5] = target: Tyrosine-protein kinase receptor UFO (Homo sapiens) (UniProt P30530); assay: Inhibition of AXL (unknown origin) at 1 uM preincubated for 15 mins followed by substrate and ATP addition and measured after 3 hrs by ADP-Glo kinase assay relative to control; settings: time 195.0 min
Sequence of Tyrosine-protein kinase receptor UFO (Homo sapiens) (P30530 whole entry): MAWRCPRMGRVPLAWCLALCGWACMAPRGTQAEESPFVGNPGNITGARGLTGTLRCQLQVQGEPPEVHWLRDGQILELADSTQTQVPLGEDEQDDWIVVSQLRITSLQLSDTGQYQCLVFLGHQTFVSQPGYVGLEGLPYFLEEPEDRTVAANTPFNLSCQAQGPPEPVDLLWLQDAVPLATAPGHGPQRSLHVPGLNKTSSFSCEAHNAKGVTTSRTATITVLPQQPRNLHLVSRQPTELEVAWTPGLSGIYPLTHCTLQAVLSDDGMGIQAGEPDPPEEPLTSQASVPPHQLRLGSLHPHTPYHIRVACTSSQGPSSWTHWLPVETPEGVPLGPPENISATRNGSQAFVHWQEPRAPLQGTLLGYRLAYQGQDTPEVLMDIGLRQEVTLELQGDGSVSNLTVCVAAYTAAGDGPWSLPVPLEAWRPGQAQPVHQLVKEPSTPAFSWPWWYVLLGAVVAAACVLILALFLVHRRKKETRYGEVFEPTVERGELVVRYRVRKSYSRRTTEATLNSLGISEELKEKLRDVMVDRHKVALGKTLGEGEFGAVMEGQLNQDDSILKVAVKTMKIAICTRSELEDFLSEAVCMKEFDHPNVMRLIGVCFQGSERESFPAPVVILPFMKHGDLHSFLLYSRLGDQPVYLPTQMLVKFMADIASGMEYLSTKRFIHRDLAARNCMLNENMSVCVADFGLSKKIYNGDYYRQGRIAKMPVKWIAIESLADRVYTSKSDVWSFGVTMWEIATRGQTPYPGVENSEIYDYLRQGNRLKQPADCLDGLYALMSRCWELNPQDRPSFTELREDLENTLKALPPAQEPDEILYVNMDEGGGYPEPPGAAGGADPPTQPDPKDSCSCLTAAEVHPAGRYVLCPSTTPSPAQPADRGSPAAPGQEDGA

[6] = test system: Epidermal growth factor receptor (Homo sapiens), P00533 [L858R,T790M]; assay: Inhibition of EGFR T790M/L858R double mutant (unknown origin) at 1 uM by kinase Glo assay relative to control; procedure, shortened: as §2
Sequence of Epidermal growth factor receptor (Homo sapiens), P00533 [L858R,T790M] (P00533 whole entry T790M/L858R, looked up): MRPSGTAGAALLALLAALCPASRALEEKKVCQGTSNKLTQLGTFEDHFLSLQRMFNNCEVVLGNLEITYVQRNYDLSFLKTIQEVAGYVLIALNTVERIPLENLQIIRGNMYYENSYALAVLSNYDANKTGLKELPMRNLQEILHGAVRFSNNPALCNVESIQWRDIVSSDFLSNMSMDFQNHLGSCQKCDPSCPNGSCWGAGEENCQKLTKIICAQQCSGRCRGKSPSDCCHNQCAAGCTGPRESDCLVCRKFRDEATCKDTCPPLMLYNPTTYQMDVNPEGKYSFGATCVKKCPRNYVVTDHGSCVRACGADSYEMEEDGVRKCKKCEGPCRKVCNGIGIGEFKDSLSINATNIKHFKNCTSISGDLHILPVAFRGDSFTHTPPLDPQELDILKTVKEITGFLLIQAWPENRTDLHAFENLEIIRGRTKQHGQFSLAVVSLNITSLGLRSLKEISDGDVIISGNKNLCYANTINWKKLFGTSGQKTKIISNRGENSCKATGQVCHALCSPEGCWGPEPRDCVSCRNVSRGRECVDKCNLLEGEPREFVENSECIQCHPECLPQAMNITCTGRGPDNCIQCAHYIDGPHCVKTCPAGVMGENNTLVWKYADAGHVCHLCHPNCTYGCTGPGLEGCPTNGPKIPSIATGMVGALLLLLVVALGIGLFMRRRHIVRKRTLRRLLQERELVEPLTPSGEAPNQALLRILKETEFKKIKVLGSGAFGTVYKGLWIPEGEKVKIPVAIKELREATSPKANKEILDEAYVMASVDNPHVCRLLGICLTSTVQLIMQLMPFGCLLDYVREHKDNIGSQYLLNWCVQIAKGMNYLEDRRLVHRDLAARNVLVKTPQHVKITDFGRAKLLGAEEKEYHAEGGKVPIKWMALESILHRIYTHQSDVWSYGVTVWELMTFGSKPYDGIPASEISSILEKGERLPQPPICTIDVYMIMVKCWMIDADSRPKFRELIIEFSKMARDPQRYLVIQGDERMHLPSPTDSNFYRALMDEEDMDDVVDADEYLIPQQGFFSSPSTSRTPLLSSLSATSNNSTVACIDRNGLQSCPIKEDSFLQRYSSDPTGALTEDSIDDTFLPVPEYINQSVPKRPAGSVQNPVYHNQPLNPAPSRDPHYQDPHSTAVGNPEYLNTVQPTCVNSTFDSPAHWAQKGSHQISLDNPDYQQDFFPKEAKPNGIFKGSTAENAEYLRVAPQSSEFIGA

MDA-MB-231 [7] = assay: Antitumor activity against MER/AXL overexpressing human MDA-MB-231 cells xenografted in immunodeficient NOD/SCID mouse model assessed as tumor growth inhibition at 25 mg/kg, po administered twice a day with five days on and two days off for 4 weeks in presence of (1r,4r)-4-(2-(butylamino)-5-(4-((4-methylpiperazin-1-yl)methyl)phenyl)-7H-pyrrolo[2,3-d]pyrimidin-7-yl)cyclohexan-1-ol relative to …; type: functional; settings: MDA-MB-231, 672 h, read-out: TGI
MDA-MB-231 [8] = assay: Antitumor activity against MER/AXL overexpressing human MDA-MB-231 cells xenografted in immunodeficient NOD/SCID mouse model assessed as tumor growth inhibition at 25 mg/kg, po administered twice a day with five days on and two days off for 4 weeks relative to control; type: functional; settings: MDA-MB-231, 672 h, read-out: TGI
Procedure, shortened: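 Female NOD/SCID mice (6–7 weeks old) were given 5 million Mycoplasma-free MDA-MB-231 cells in 1:1 matrigel/medium, implanted subcutaneously. After randomization at about 150 mm³ average tumor volume, mice got oral drug or vehicle, BID, FOTO, for 4 weeks, n = 8 per group. Caliper volumes (L×W×W/2) were measured weekly. %TGI = [1 − ΔT/ΔC]×100, with Δ taken from day 0.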

[9] = target: T2, Tyrosine-protein kinase Mer (Homo sapiens, UniProt Q12866); assay: Inhibition of MER (unknown origin) by KINOMEScan assay
T2 sequence (Q12866 whole entry): T1 sequence (whole entry)

MDA-MB-231 [10] = assay: Antitumor activity against MER/AXL overexpressing human MDA-MB-231 cells xenografted in immunodeficient NOD/SCID mouse model assessed as tumor growth inhibition at 25 mg/kg, po administered twice a day with five days on and two days off for 4 weeks in presence of bemcentinib relative to control; type: functional; settings: MDA-MB-231, 672 h, read-out: TGI
Procedure, shortened: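 MDA-MB-231 cells (5 million, 1:1 matrigel/medium) implanted in 6–7-week-old female NOD/SCID mice. Dosing began at about 150 mm³ mean tumor volume: 25 mg/kg oral BID on a five-on/two-off schedule for 4 weeks, given alone or in combination.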

[11] = Dose normalized AUC (0 to infinity) in male ICR mouse at 3 mg/kg, po measured after 24 hrs by LC-MS/MS analysis; type: ADME, organism-based; settings: in vivo; procedure, shortened: as §1
[12] = Toxicity in immunocompetent female C57BL/6 mouse implanted with mouse MC-38 cells assessed as body weight loss at 50 mg/kg, po administered twice a day with five days on and two days off for 3 weeks; type: organism-based; settings: in vivo, 504 h
Procedure, shortened: (§3)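 Syngeneic models in female C57BL/6 mice aged 6–7 weeks: MC38 (10⁵ cells) or Hepa1–6 (10⁶ cells) injected subcutaneously into the left flank. Oral dosing on a five-on/two-off schedule: MC38 at 50 mg/kg QD or BID for 3 weeks, Hepa1–6 at 30 mg/kg QD. Body weight was recorded weekly. n = 8–9 per group.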

[13] = Toxicity in immunocompetent female C57BL/6 mouse implanted with mouse MC-38 cells assessed as body weight loss at 25 to 50 mg/kg, po administered twice a day with five days on and two days off for 3 weeks; type: organism-based; settings: in vivo, 504 h, dose 25-50 mg/kg
Procedure, shortened: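 Female C57BL/6 mice aged 6–7 weeks bearing subcutaneous MC38 (10⁵ cells) tumors, treated from 50–60 mm³. Dosing was 25 or 50 mg/kg oral BID on a five-on/two-off schedule for 3 weeks. Body weight was recorded weekly. n = 8 per group.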

[14] = Toxicity in immunocompetent female C57BL/6 mouse implanted with mouse MC-38 cells assessed as body weight loss at 50 mg/kg, po administered once a day with five days on and two days off for 3 weeks; type: organism-based; settings: in vivo, 504 h; procedure, shortened: as §3
[15] = Dose normalized AUC (0 to infinity) in male ICR mouse at 3 mg/kg, iv measured after 24 hrs by LC-MS/MS analysis; type: ADME, organism-based; settings: in vivo; procedure, shortened: as §1
[16] = Toxicity in immunodeficient NOD/SCID mouse xenografted with MER/AXL overexpressing human MDA-MB-231 cells assessed as body weight loss at 50 mg/kg, po administered once a day with five days on and two days off; type: organism-based; settings: in vivo
[17] = Toxicity in immunocompetent female C57BL/6 mouse implanted with mouse MC-38 cells assessed as body weight loss at 50 mg/kg, po administered once a day with five days on and two days off; type: organism-based; settings: in vivo; procedure, shortened: as §3
[18] = Toxicity in BALB/c mouse implanted with mouse 4T1 cells assessed as body weight loss at 50 mg/kg, po administered once a day with five days on and two days off; type: organism-based; settings: in vivo
Procedure, shortened: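 Female Balb/c mice aged 6–7 weeks implanted with 4T1 cells (1 million in matrigel/medium) in the fourth left mammary fat pad. Treatment started near 50–60 mm³: 50 mg/kg oral QD on a five-on/two-off schedule. Body weight was measured weekly. n = 8–9 per group.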

[19] = Toxicity in ICR mouse assessed as decrease in creatinine level at 100 mg/kg administered for 14 days; type: organism-based; settings: in vivo, 336 h, time 14 day
[20] = Toxicity in immunocompetent female C57BL/6 mouse implanted with mouse Hepa1-6 cells assessed as body weight loss at 30 mg/kg, po administered once a day with five days on and two days off; type: organism-based; settings: in vivo; procedure, shortened: as §3
[21] = Toxicity in ICR mouse at 10 to 100 mg/kg administered for 14 days; type: organism-based; settings: in vivo, 336 h, dose 10-100 mg/kg, time 14 day
[22] = Volume of distribution at steady state in male ICR mouse at 2 mg/kg, iv measured after 24 hrs by LC-MS/MS analysis; type: ADME, organism-based; settings: in vivo; procedure, shortened: as §1
[23] = Toxicity in ICR mouse assessed as decrease in creatinine level at 30 to 100 mg/kg administered for 14 days; type: organism-based; settings: in vivo, 336 h, dose 30-100 mg/kg, time 14 day

Structure (SMILES): Nc1nc(Nc2ccc3c(c2)CC[C@@H](N2CCCC2)CC3)nn1-c1cc2c(nn1)-c1ccccc1CCC2 [BEMCENTINIB]
- inhibition in vivo at 25 mg/kg (MDA-MB-231 [7]): 52.4%
- inhibition in vivo at 25 mg/kg (MDA-MB-231 [8]): 7.7%

Structure (SMILES): CCCCNc1ncc2c(-c3ccc(CN4CCN(C)CC4)cc3)cn([C@H]3CC[C@H](O)CC3)c2n1
- inhibition in vivo at 25 mg/kg (MDA-MB-231 [8]): 15.9%
- inhibition in vivo at 25 mg/kg (MDA-MB-231 [10]): 52.4%

Structure (SMILES): Cn1cc(-c2oc3ncnc(Oc4ccc(NC(=O)c5cccn(-c6ccc(F)cc6)c5=O)cc4)c3c2-c2cccc(CN)c2)cn1
- AUC/dose [1]: 483 ng.hr/ml per mg/kg

Structure (SMILES): Nc1cccc(-c2c(-c3ccccc3)oc3ncnc(Oc4ccc(NC(=O)C5(C(=O)Nc6ccc(F)cc6)CC5)cc4)c23)c1
- inhibition [3]: 71%
- inhibition [4]: 0%
- inhibition [5]: 100%
- inhibition [6]: -9%

Structure (SMILES): COc1cc2nccc(Oc3ccc(NC(=O)c4cc5c(n(-c6ccccc6)c4=O)CCCC5=O)nc3)c2cc1OC [TAMNORZATINIB]
- Activity [16]: Non-Toxic
- Activity [17]: Non-Toxic
- Activity [18]: Non-Toxic
- Activity [19]: Toxic
- Activity [20]: Non-Toxic

Structure (SMILES): O=C(Nc1ccc(F)cc1)C1(C(=O)Nc2ccc(Oc3ncnc4oc(-c5ccccc5)c(-c5ccccc5)c34)cc2)CC1
- inhibition [3]: 41%
- inhibition [4]: 3%
- inhibition [5]: 98%
- inhibition [6]: 2%

Structure (SMILES): Nc1cccc(-c2c(-c3ccccc3)oc3ncnc(Nc4ccc(NC(=O)C5(C(=O)Nc6ccc(F)cc6)CC5)cc4)c23)c1
- inhibition [3]: 19%
- inhibition [4]: 1%
- inhibition [5]: 92%
- inhibition [6]: -4%

More lines, main results first:

- AUC/dose [1]: 454.5 ng.hr/ml per mg/kg
- AUC/dose [2]: 2.6 ng.hr/ml per mg/kg
Structure (SMILES): Cn1cc(-c2oc3ncnc(Oc4ccc(NC(=O)c5cccn(-c6ccc(F)cc6)c5=O)cc4)c3c2-c2cccc(N3CCNCC3)c2)cn1

- inhibition [3]: 4%
- inhibition [4]: 4%
- inhibition [5]: 53%
- inhibition [6]: 1%
Structure (SMILES): O=C(Nc1ccc(F)cc1)C1(C(=O)Nc2ccc(Oc3ncnc4oc(-c5ccccc5)cc34)cc2)CC1

- IC50 [9]: 0.8 nM
Structure (SMILES): Cc1ccc(C(=O)Nc2ccc(Oc3cc4cnn(C)c4cc3-c3cn[nH]c3)c(F)c2)c(=O)n1-c1ccc(F)cc1 [MERESTINIB]

- AUC/dose [1]: 3330.5 ng.hr/ml per mg/kg
- AUC/dose [2]: 15.3 ng.hr/ml per mg/kg
Structure (SMILES): CNc1cccc(-c2c(-c3cnn(C)c3)oc3ncnc(Oc4ccc(NC(=O)c5cccn(-c6ccc(F)cc6)c5=O)cc4)c23)c1

- AUC/dose [1]: 221 ng.hr/ml per mg/kg
- AUC/dose [2]: 32.8 ng.hr/ml per mg/kg
Structure (SMILES): CN1CCN(c2cccc(-c3c(-c4cnn(C)c4)oc4ncnc(Oc5ccc(NC(=O)c6cccn(-c7ccc(F)cc7)c6=O)cc5)c34)c2)CC1

- AUC/dose [11]: 764 ng·h/mL
- AUC/dose [15]: 3985.3 ng·h/mL
Structure (SMILES): Cn1cc(-c2oc3ncnc(Oc4ccc(NC(=O)c5cccn(-c6ccc(F)cc6)c5=O)cc4)c3c2-c2cccc(N)c2)cn1
- Activity [12]: Non-Toxic
- Activity [13]: Non-Toxic
- Activity [14]: Non-Toxic

- inhibition [3]: 9%
- inhibition [4]: 1%
- inhibition [5]: 95%
- inhibition [6]: -6%
Structure (SMILES): Nc1cccc(-c2c(-c3ccccc3)oc3ncnc(Oc4ccc(NC(=S)NC(=O)Cc5ccccc5)cc4)c23)c1

- Vdss [22]: 52 L/kg
Structure (SMILES): CN(C)Cc1cccc(-c2c(-c3cnn(C)c3)oc3ncnc(Oc4ccc(NC(=O)c5cccn(-c6ccc(F)cc6)c5=O)cc4)c23)c1
- Activity [16]: Non-Toxic
- Activity [21]: Non-Toxic
- Activity [17]: Non-Toxic
- Activity [12]: Non-Toxic
- Activity [18]: Non-Toxic
- Activity [14]: Non-Toxic
- Activity [23]: Toxic
- Activity [20]: Non-Toxic

Reference: ChEMBL document CHEMBL5500411, “Discovery of Dual MER/AXL Kinase Inhibitors as Bifunctional Small Molecules for Inhibiting Tumor Growth and Enhancing Tumor Immune Microenvironment” (J Med Chem, 2024)
